Sampled rows, rich in hits. Any-hit rate of the full collection: about 2.4%.
Myeloid diff 2: induction of myeloid progenitor differentiation, primary screen, cell-based, flow cytometry, MLPCN library | ER-HoxA9 myeloid progenitors, lysozyme-GFP differentiation | calls only at 10 µM | AID 624256, 2012 | 360,000 tested, 1% active;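 active = normalized GFP-positive differentiation at or above the plate's own cutoff, the solvent-only control mean plus 3 SD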;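 also: cells exposed to compound for four days before flow analysis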
MT1-MMP act inh: blockers of MT1-MMP proenzyme processing, primary screen, HT1080 RFP-PRO-GFP cells, GFP/RFP fluorescence; Matrix metalloproteinase-14 (Homo sapiens), P50281; GFP/RFP ratio fluorescence, overnight; percent of plate control window, DMSO zero; GFP/RFP ratio change, % at 20 µM; 360,000 tested, 0.061% active;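 active = GFP/RFP ratio change of at least 30% with cell ATP level not reduced by more than half and red fluorescence within 50% of control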
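Assay system – RFP-PRO-GFP reporter HT1080 cells · Compound dosing – single dose of 20 µM compound, 1% DMSO final · Incubation – overnight compound exposure at 37 °C · Measure – GFP/RFP fluorescence ratio · Benchmarks – DMSO wells and RFP-L50D-GFP cells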
CendR NRP1 mod: modulators of CendR peptide binding to NRP-1, primary screen, biochemical, fluorescence polarization, uHTS. Neuropilin-1 (Homo sapiens), O14786. FAM-RPARPAR peptide binding to NRP-1. inhibition, % at 25 µM. 360,000 tested, 0.85% active. AID 602438, 2012;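 active = inhibition or corrected inhibition above about 18%, plus a signal ratio from 0.5 to 1.5, limit read from the data, passing the limit was not always enough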
Target sequence (O14786 whole entry, looked up): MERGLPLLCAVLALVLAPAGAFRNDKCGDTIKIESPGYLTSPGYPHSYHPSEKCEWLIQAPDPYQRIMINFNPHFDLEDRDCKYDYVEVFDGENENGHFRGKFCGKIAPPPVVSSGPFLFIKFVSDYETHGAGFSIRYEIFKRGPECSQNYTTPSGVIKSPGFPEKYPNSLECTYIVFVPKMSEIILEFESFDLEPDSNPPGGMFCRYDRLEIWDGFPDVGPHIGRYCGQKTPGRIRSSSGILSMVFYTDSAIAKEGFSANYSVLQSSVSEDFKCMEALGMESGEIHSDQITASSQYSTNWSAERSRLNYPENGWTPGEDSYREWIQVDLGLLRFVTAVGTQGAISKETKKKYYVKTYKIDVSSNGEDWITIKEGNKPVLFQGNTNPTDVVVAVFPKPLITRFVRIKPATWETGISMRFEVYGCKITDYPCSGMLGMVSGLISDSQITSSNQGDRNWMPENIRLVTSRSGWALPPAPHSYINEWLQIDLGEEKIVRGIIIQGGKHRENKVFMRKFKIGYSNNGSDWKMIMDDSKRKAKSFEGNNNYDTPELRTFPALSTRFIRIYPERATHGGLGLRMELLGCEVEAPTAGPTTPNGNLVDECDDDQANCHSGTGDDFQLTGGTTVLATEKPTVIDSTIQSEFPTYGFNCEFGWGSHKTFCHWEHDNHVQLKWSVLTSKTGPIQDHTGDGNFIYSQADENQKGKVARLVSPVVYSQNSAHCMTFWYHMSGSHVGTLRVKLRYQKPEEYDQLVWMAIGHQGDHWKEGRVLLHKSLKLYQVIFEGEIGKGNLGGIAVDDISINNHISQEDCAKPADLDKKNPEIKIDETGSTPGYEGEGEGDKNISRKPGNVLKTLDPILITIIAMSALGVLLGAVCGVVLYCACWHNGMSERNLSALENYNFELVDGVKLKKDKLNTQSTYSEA
SENP1 inh: human SENP1 catalytic domain inhibitors, primary screen, biochemical, FRET, uHTS; Sentrin-specific protease 1 (Homo sapiens), Q9P0U3; recombinant SENP1 catalytic domain, CyPet-SUMO1-YPet FRET cleavage; inhibition, % at 10 µM; 360,000 tested, 0.21% active;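 active = inhibition at least 30% at 10 µM, raw YFP signal under a set limit, fluorescence ratio 0.5 to 1.5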;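 also: 0% = enzyme with DMSO and 100% = no enzyme wells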
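Material – human SENP1 catalytic domain · Input – SENP1 enzyme, 20 pM final · Compound dosing – single concentration of 10 µM compound, 0.5% DMSO final · Timing – enzyme reaction for 50 min at room temperature, dark · Measured by – FRET fluorescence in CFP and YFP emission channels · Control set – no-enzyme wells low, DMSO-plus-enzyme wells high control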
MIN6 prolif-1: inducers of MIN6 beta-cell proliferation, primary screen, ATP luminescence, uHTS. MIN6 cells proliferation, ATPlite luminescence, 48 h; cells starved in 0.2% serum; 100% = growth in 10% serum. proliferation, % at 10 µM. 330,000 tested, 0.29% active;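 active = compounds whose signal lies at least 3.5 SD above the mean of all wells on their plate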;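 also: 0% = DMSO-treated cells in low-serum medium and 100% = 10% serum control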
DAGLB inhibitor: DAGLB lipase inhibitors, primary screen, biochemical, fluorescence, HTS. Diacylglycerol lipase-beta (Homo sapiens), Q8NCG7. HEK293T DAGLB membrane lysate, EnzChek fluorogenic substrate. inhibition, % at 5.17 µM. 340,000 tested, 0.059% active; in the data active = inhibition above about 34%;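 also: 0% = enzyme with vehicle and 100% = wells lacking enzyme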
MIN6 prolif-2: inducers of beta-cell proliferation in MIN6, confirmation, MIN6 cells, mouse; 920 tested, under 10 active; AID 463095, 2010; ATPlite luminescence, 48 h; cells kept in 0.2% serum; scaled between 0.2% and 10% serum; proliferation increase, % at 50 µM; shares compounds with MIN6 prolif-1;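 active = proliferation increase above 40% at any of the four tested concentrations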
Starred values were filed as active, the others as inactive; i = inactive; ? = inconclusive; . = not tested or not shown.

SMILES	Myeloid diff 2	MT1-MMP act inh	CendR NRP1 mod	SENP1 inh	MIN6 prolif-1	DAGLB inhibitor	MIN6 prolif-2
O=C(OCCO)c1c(-c2ccccc2)oc2c1C(OCCO)CCC2 (stereo unspecified)	i	6.0	1.5	1.0	.	.	.
Nc1nc2ccccc2nc1N1CCCC1	i	-3.6	2.9	-5.4	5.1	1.6	.
COc1ccc(-c2csc(N(CCCN(C)C)C(=O)c3ccccc3C)n2)cc1	i	-11.0	-10.1	1.7	-5.1	-0.8	.
Clc1ccccc1N1CCN(c2ncnc3nc[nH]c23)CC1	i	2.4	-9.0	0.8	13.1*	0.8	0.7
Cn1c(SCC(=O)c2ccccc2)nnc1C1COc2ccccc2O1 (stereo unspecified)	i	2.6	7.9	0.2	5.6*	0.7	-0.1
CC(=O)Nc1nc(Cn2nnc(-c3ccc4c(c3)OCO4)n2)nc(N(C)C)n1	i	1.4	-3.6	1.0	8.8*	-0.6	1.5
COc1ccc(S[C@@H](CCN2CC[C@H](NC(=O)OCc3ccccc3)CCC2=O)c2ccccc2)cc1	i	-0.6	4.0	2.3	-6.0	-2.3	.
Cc1cc(C)c2c(N)c3ccccc3nc2n1	i	9.7	-28.2	-23.9	7.5*	1.3	-6.3
CNc1nc(Oc2ccc(=O)n(C)n2)nc(N2CCOCC2)n1	i	2.5	-2.0	1.8	10.8*	-3.7	-1.6
O=c1ccn(-c2cccc(C(F)(F)F)c2)nc1-c1ccn(-c2ccccc2F)n1	i	-11.4	9.5	1.2	9.4*	1.5	-5.9
O=C(O)c1ccccc1SC1CC(=O)N(C2CCCCC2)C1=O (stereo unspecified)	i	-0.9	3.9	3.2	9.9*	2.0	-6.4
O=C(CCN1C(=O)COc2ccccc21)NCCN1CCN(c2ccccc2F)CC1	i	-1.7	-1.4	0.9	6.7*	2.4	-2.1
COc1ccc(C2CC(c3cccc(OC)c3)n3nc(N)nc3N2)cc1 (stereo unspecified)	i	-1.8	4.1	2.8	9.1*	3.1	1.8
CCOC(=O)C1=C(COC(=O)/C=C/c2ccccc2F)NC(=O)NC1C (stereo unspecified)	i	3.0	-3.2	-0.5	12.4*	-0.6	-2.0
NS(=O)(=O)c1ccc(CNC(=O)c2cc(=O)[nH]c3ccccc23)cc1	i	-1.5	-9.2	2.7	6.5*	1.8	0.1
O=C(NC1CC1)c1ccc(-c2cnc3cccnn23)cc1	i	0.8	2.8	-23.4	.	.	.
Fc1ccccc1N1CCN(c2ncnc3nc[nH]c23)CC1	i	10.6	-2.4	0.2	11.3*	0.8	0.4
COc1ccc(CNC(=O)N2CCN(c3cccc(Cl)c3)CC2)cc1OC	i	0.9	5.4	-0.1	-1.4	-0.6	.
COC(=O)c1ccc(CC2(C)C(=O)Nc3ccc(-c4cccc(C(F)(F)F)c4)cc32)o1 (stereo unspecified)	i	3.3	-12.0	-1.5	.	.	.
CCSc1nc(N)c(C#N)c(-c2ccco2)c1C#N	i	3.3	6.8	-6.9	14.5*	-4.9	4.7
Cc1cc(=O)oc2c(CN3CCCCC3)c(O)ccc12	i	0.3	3.0	-127.5	.	-0.4	.
Cc1noc(C)c1C(=O)Nc1nc2ccc(Cl)cc2s1	?	0.0	14.9	1.3	-3.6	-3.4	.
Cc1ccc(CNC(=O)C2CCCN(C(=O)Nc3ccc(F)cc3)C2)cc1 (stereo unspecified)	i	0.2	-4.4	1.9	10.5*	-2.9	-0.1
Cc1cccc(C(=O)O/N=C(\N)c2ccc(Cl)cc2)c1	i	2.3	9.6	3.3	-2.9	-7.4	.
COc1cc2[nH]c(C(=O)N3CC(C)OC(C)C3)cc2c(OC)c1OC (stereo unspecified)	i	0.8	11.0	4.1	9.0*	-2.0	1.2
SMILES	Myeloid diff 2	MT1-MMP act inh	CendR NRP1 mod	SENP1 inh	MIN6 prolif-1	DAGLB inhibitor	MIN6 prolif-2
CCN1/C(=C/C(C)=O)Sc2ccc(OC)cc21	i	3.8	4.3	0.3	-4.3	0.7	.
O=C(COC(=O)c1ccc2[nH]c3c(c2c1)CCCC3)Nc1ccc(Cl)cc1Cl	i	3.6	9.9	-41.3	-0.5	-6.6	.
CCCN1Cc2cccc(C(=O)Nc3ccc(CC)cc3)c2C1=O	i	5.1	8.0	1.4	7.1*	0.5	0.4
COC(=O)C1=C(c2ccc(OC)cc2)OC(=O)C1(C)C	i	-6.8	12.6	3.2	-3.8	-0.8	.
CN(c1ccc(C(=O)Nc2cccnc2)cc1)S(=O)(=O)c1ccccc1	i	-1.1	15.1	0.3	0.0*	0.7	2.1
CCC(Cc1ccccc1)NC(=O)Cn1cccc1C(=O)c1ccccc1 (stereo unspecified)	?	-4.6	-7.0	-0.8	16.2*	-1.1	-5.5
COc1ccccc1CNC(=O)CSc1ccc(-c2cccs2)nn1	i	-1.0	-3.6	1.3	7.8*	-0.8	-2.5
CCC(C)Sc1nc2c(cnn2-c2ccc(C)cc2)c(=O)[nH]1 (stereo unspecified)	i	2.3	3.7	2.9	9.6*	1.5	8.0
COc1ccc(Nc2cc(C)nc3ncnn23)c(OC)c1	i	1.1	5.1	2.4	7.0	-1.8	.
CCOC(=O)C1=C(COC(=O)c2sccc2C)NC(=O)NC1C (stereo unspecified)	i	-0.8	9.8	-0.3	11.4*	0.8	3.7
COc1ccc(CCNC(=O)CNC(=O)c2ccc(Br)o2)cc1OC	i	-4.4	4.6	0.7	12.8*	-3.4	2.0
CS(=O)(=O)Nc1cccc(C2=NN(S(C)(=O)=O)C(c3ccc4c(c3)OCO4)C2)c1 (stereo unspecified)	i	-8.4	-90.0	-1.8	0.2	-1.6	.
COc1ccc(Cn2nnnc2CN(Cc2cc3cc(C)ccc3[nH]c2=O)C2CCCC2)cc1	i	-4.0	-8.4	-8.8	-3.4	-0.8	.
Cc1ccc(OC(C)C(=O)Nc2ccc3c(c2)n(C)c(=O)n3C)cc1C (stereo unspecified)	i	6.2	13.4	-0.7	7.8*	-3.3	0.0
COc1cc(S(=O)(=O)NC2CCCCC2C)ccc1-n1cnnn1 (stereo unspecified)	i	2.4	4.4	-1.2	7.6*	-4.7	-3.6
OCCNc1c2ccccc2nc2c(F)c(F)c(F)c(F)c12	.	-57.4	-15.1	-26.7	.	-8.0	.
